Assay results reported in article PMC4424118 (Nature structural & molecular biology, 2015).

Tests used:
[1] = molecular target: SSTR3 somatostatin receptor (Homo sapiens, UniProt P32745); experiment: PRESTO-TANGO / TANGO β-arrestin recruitment assay, SSTR3; format: cell-based
MRGPRX2 [2] = molecular target: T1, MRGPRX2 (Homo sapiens, UniProt Q96LB1); experiment: TANGO β-arrestin recruitment assay, MRGPRX2; format: cell-based; settings: NCC-1 screen, confirmed in concentration-response studies
T1 sequence (Q96LB1 1-330): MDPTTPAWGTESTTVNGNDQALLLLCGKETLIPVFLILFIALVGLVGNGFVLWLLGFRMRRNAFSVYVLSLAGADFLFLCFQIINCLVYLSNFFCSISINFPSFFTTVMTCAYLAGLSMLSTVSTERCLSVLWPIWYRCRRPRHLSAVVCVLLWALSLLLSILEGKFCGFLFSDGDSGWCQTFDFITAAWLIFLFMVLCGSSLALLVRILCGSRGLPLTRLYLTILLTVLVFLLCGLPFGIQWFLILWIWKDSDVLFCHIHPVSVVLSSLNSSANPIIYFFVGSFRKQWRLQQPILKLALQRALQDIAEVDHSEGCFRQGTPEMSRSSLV

DRD5 dopamine receptor = DRD5 dopamine receptor (Homo sapiens, UniProt P21918); experiment: TANGO β-arrestin recruitment assay, DRD5; format: cell-based; settings: PRESTO-TANGO screen and concentration-response (Fig. 4c)
[3] = test system: 133 non-orphan, non-olfactory GPCR targets; experiment: PRESTO-TANGO parallel GPCR-ome screening β-arrestin recruitment assay; format: cell-based, human; settings: of 133 non-orphan
DRD4 dopamine receptor = molecular target: T2, DRD4 dopamine receptor (Homo sapiens, UniProt P21917); experiment: TANGO β-arrestin recruitment assay, DRD4; format: cell-based; settings: PRESTO-TANGO screen and concentration-response (Fig. 4b)
T2 sequence (P21917 1-419): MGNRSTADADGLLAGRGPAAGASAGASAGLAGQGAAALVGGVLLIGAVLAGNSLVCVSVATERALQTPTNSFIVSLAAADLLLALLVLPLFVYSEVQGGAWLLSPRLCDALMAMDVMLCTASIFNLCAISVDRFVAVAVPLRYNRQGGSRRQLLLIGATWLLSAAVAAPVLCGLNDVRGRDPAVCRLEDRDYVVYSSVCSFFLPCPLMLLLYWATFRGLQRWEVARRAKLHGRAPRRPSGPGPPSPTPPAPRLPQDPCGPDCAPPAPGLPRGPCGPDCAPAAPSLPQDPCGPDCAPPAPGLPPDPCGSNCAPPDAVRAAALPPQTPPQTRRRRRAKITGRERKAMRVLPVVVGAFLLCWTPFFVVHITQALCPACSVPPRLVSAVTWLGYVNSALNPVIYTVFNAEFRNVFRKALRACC

MRGPRX2 [4] = molecular target: T1, MRGPRX2; experiment: cAMP; format: cell-based; settings: Gs assay, HEK293T cells
MRGPRX4 [5] = molecular target: T3, MRGPRX4 (Homo sapiens, UniProt Q96LA9); experiment: calcium mobilization assay, stable MRGPRX4 cell line; format: cell-based; settings: MRGPRX4-expressing stable cells
How it was run: (§1)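 Tetracycline-inducible Flp-In T-Rex HEK-T lines carried FLAG-tagged receptor in pcDNA5/FRT/TO and were kept with 15 μg/ml blasticidin and 100 μg/ml hygromycin B. Expression was induced with 1ug/ml tetracycline for 24 h. The calcium assay used 15,000 cells/well and FLIPR Calcium 4 dye (45 min 37°C, 15 min RT), with 16-point 3-fold dilutions at final 10 μM–0.003 nM. Fluorescence was read for 10 s baseline plus 120 s.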

MRGPRX4 [6] = molecular target: T3, MRGPRX4; experiment: cAMP; format: cell-based; settings: Gs assay, HEK293T cells
MRGPRX4 [7] = molecular target: T3, MRGPRX4; experiment: cAMP; format: cell-based; settings: Gi assay, MRGPRX4-expressing cells
[8] = test system: 91 orphan and poorly annotated GPCRs; experiment: TANGO screen of the NCC-1 library; format: cell-based, human
MRGPRX1 [9] = molecular target: T4, MRGPRX1 (Homo sapiens, UniProt Q96LB2); experiment: cAMP; format: cell-based; settings: Gs assay, HEK293T cells
MRGPRX4 orphan GPCR = MRGPRX4 orphan GPCR (Homo sapiens, UniProt Q96LA9); experiment: TANGO β-arrestin recruitment assay, MRGPRX4; format: cell-based; settings: initial NCC-1 screen
MRGPRX3 = MRGPRX3 (Homo sapiens, UniProt Q96LB0); experiment: cAMP; format: cell-based; settings: Gs assay, HEK293T cells
MRGPRX2 [10] = molecular target: T1, MRGPRX2; experiment: PI hydrolysis assay, MRGPRX2; format: cell-based
How it was run: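 HEK-293T cells were transiently transfected with 10 μg receptor DNA per 15 cm dish and seeded the next day on poly-L-lysine in 1% dialyzed FBS. They were labelled 16 h with 1 μCi/well ³H-inositol in inositol-free DMEM. Concentration series were applied in quadruplicate in HBSS/24 mM NaHCO₃/11 mM glucose/15 mM LiCl, pH 7.4, for 1 h at 37°C. Cells were lysed with 50 mM formic acid, and extracts were counted by SPA beads.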

MRGPRX2 [11] = molecular target: T1, MRGPRX2; experiment: calcium mobilization assay, stable MRGPRX2 cell line; format: cell-based; settings: MRGPRX2-expressing stable cells
How it was run: as §1

[12] = molecular target: NTSR2 neurotensin receptor (Homo sapiens, UniProt O95665); experiment: TANGO β-arrestin recruitment assay, NTSR2; format: cell-based; settings: for agonist activity at NTSR2 neurotensin receptors: TANGO, agonist mode
HTR1A serotonin receptor = molecular target: T5, HTR1A serotonin receptor (Homo sapiens, UniProt P08908); experiment: TANGO assay in antagonist mode, HTR1A; format: cell-based; settings: 1 μM clozapine
T5 sequence (P08908 1-422): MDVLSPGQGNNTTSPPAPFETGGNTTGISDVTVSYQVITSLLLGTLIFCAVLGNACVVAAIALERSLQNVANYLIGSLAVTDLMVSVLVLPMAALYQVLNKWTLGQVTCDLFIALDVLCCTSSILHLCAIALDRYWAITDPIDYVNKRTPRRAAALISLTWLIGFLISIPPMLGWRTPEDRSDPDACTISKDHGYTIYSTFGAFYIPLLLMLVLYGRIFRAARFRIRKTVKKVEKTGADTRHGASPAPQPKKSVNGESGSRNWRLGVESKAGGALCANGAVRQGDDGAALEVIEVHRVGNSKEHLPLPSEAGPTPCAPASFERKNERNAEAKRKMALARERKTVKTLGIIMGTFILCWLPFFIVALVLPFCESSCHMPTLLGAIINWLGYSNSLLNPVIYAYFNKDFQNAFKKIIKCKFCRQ

HTR1D serotonin receptor = HTR1D serotonin receptor (Homo sapiens, UniProt P28221); experiment: TANGO assay in antagonist mode, HTR1D; format: cell-based; settings: 1 μM clozapine
MRGPRX1 [13] = molecular target: T4, MRGPRX1; experiment: calcium mobilization assay, stable MRGPRX1 cell line; format: cell-based; settings: MRGPRX1-expressing stable cells
How it was run: as §1

[14] = molecular target: MLNR motilin receptor TANGO construct; experiment: TANGO
[15] = molecular target: T6, CX3CR1 chemokine receptor (Homo sapiens, UniProt P49238); experiment: TANGO β-arrestin recruitment assay, CX3CR1; format: cell-based; settings: n = 4
T6 sequence (P49238 1-355): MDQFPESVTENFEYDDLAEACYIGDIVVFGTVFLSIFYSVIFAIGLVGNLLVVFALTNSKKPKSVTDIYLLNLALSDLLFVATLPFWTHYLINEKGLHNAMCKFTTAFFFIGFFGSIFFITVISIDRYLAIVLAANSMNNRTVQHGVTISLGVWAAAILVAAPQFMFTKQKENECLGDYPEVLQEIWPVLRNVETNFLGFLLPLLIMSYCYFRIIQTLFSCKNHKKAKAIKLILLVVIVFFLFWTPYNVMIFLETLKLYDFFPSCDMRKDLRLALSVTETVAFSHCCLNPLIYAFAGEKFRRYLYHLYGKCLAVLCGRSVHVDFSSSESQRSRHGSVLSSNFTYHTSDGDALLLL

Chain of NTSR2 neurotensin receptor (O95665 whole entry): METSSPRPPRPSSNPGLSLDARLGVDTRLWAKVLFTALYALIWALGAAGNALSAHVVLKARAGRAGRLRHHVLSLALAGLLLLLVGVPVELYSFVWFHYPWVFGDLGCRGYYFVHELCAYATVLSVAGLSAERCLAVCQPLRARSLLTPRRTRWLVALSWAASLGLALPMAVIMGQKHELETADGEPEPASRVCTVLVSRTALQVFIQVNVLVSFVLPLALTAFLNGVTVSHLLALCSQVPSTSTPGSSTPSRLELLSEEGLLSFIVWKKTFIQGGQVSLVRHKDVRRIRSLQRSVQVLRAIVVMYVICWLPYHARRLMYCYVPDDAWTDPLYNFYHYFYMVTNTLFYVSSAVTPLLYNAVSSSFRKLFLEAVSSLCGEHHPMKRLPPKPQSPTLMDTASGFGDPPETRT
T3 sequence (Q96LA9 whole entry): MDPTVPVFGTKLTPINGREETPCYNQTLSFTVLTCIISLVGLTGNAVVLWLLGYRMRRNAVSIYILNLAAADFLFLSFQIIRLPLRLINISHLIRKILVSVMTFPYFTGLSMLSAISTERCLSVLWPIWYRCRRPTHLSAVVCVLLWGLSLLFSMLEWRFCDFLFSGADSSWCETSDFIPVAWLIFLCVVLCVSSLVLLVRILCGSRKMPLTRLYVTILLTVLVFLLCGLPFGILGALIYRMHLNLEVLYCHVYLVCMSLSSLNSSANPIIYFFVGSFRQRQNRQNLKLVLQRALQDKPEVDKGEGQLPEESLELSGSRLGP
T4 sequence (Q96LB2 whole entry): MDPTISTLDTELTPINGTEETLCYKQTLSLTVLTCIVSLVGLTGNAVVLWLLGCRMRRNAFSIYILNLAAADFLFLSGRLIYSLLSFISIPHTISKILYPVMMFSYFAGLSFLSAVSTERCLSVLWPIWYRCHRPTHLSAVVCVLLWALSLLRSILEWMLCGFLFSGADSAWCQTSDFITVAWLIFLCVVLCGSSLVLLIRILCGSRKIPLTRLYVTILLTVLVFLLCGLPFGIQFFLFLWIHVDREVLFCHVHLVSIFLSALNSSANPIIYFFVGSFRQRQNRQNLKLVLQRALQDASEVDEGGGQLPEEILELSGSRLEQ
Chain of SSTR3 somatostatin receptor (P32745 whole entry): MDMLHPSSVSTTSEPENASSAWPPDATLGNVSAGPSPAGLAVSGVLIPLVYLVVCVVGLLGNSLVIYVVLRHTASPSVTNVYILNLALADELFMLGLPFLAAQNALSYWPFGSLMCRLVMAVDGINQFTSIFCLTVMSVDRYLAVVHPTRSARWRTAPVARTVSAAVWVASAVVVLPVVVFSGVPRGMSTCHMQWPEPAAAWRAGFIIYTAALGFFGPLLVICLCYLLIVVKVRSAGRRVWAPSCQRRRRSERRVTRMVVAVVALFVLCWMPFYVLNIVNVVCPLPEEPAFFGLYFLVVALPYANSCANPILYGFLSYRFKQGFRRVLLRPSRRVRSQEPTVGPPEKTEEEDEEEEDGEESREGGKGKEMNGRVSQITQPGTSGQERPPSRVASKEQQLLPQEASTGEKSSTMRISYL
Chain of MRGPRX4 orphan GPCR (Q96LA9 whole entry): as the sequence (Q96LA9 whole entry) above
Chain of HTR1D serotonin receptor (P28221 whole entry): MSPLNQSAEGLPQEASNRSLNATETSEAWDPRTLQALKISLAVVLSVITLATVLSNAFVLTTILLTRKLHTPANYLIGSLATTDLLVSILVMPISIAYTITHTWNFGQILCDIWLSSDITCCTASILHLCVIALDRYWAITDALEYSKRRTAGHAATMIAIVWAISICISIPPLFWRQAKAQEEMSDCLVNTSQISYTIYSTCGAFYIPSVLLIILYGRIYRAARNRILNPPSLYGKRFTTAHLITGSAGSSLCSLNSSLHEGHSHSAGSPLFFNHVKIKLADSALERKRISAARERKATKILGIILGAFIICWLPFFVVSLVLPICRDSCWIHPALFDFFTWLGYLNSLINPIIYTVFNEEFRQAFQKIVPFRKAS
Chain of MLNR motilin receptor TANGO construct (O43193 whole entry): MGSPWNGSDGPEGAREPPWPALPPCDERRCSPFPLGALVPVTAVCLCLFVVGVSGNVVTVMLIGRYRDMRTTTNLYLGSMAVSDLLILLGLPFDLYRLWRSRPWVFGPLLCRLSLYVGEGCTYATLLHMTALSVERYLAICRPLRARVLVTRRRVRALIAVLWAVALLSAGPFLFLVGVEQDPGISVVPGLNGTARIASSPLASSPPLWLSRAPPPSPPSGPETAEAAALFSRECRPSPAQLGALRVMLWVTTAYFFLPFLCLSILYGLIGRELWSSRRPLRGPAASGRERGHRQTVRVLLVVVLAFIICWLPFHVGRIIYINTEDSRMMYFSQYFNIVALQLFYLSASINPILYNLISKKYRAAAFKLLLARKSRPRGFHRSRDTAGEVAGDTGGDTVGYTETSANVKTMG
Chain of MRGPRX3 (Q96LB0 whole entry): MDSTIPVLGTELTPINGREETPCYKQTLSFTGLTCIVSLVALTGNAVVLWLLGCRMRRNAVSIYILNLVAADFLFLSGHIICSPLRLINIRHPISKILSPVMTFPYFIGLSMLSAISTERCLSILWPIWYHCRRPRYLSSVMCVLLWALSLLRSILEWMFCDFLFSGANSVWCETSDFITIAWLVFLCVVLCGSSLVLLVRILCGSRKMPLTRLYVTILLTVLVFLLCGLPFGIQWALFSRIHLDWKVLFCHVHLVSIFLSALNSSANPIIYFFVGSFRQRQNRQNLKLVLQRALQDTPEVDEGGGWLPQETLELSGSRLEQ
Chain of DRD5 dopamine receptor (P21918 whole entry): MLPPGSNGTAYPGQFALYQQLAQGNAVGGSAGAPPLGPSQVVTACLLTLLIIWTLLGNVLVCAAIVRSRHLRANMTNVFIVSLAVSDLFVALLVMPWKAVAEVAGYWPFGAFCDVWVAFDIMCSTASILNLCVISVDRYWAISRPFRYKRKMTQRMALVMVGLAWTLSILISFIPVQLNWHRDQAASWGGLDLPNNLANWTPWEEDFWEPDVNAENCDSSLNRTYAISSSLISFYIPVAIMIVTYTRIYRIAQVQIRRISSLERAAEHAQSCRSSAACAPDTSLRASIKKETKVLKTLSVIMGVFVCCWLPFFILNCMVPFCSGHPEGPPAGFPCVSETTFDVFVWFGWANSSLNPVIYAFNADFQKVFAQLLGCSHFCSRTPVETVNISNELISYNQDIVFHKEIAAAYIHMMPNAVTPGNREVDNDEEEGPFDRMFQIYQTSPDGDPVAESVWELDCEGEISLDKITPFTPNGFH

With `CNCCC(Oc1ccc(C(F)(F)F)cc1)c1ccccc1` (centres unmarked) [Fluoxetine, fluoxetine] the “agonist activity at SSTR3 in follow-up assays” value ([1]; follow-up assays (data not shown)) was “not confirmed” and the “agonist activity at the SSTR3 somatostatin receptor” value ([1]; initial PRESTO-TANGO screen) was “modest agonist activity”.

With `CC(C)[C@@H](CN1CC[C@@](C)(c2cccc(O)c2)[C@@H](C)C1)NC(=O)[C@H]1Cc2ccc(O)cc2CN1` [JDTic] the “activity in the TANGO assay at MRGPRX2” value (MRGPRX2 [2]) was “significant activity”.

For `CCN(CC)C(=O)[C@@H]1C=C2c3cccc4[nH]cc(c34)C[C@H]2N(C)C1` [LSD, lysergic acid diethylamide], the “activity at the D5 dopamine receptor” value (DRD5 dopamine receptor) was “displayed activity”, the “number of tested targets with activity” value [3] was 15 and the “activity at the D4 dopamine receptor” value (DRD4 dopamine receptor) was “displayed activity”.

For `CC(C)[C@H]1CC[C@H](C(=O)N[C@H](Cc2ccccc2)C(=O)O)CC1` [Nateglinide, nateglinide], the “activity when cAMP was measured at MRGPRX2” value (MRGPRX2 [4]) was “inactive”, the calcium mobilization response (MRGPRX4 [5]) was “concentration-dependent responses” and the “activity when cAMP was measured at MRGPRX4” value (MRGPRX4 [6]) was “exceedingly modest activity at high concentrations”. The “inhibition of the cAMP response to isoproterenol” value (MRGPRX4 [7]) was “inability”, the “selectivity among the 91 targets tested” value ([8]; NCC-1 screen) was “apparently selective” and the “activity when cAMP was measured at MRGPRX1” value (MRGPRX1 [9]) was “inactive”. For the same molecule, the “increase in luminescence over basal levels” value (MRGPRX4 orphan GPCR) was 45 fold and the “activity when cAMP was measured at MRGPRX3” value (MRGPRX3) was “inactive”.

`COC(=O)[C@@H]1C[C@H](OC(=O)CSC#N)C(=O)[C@H]2[C@@]1(C)CC[C@H]1C(=O)O[C@H](c3ccoc3)C[C@]21C` [RB64] was tested, and the “activity in the TANGO assay at MRGPRX2” value (MRGPRX2 [2]) was “significant activity”.

With `CN1CC[C@]2(c3cccc(O)c3)Cc3nc4ccccc4cc3C[C@H]2C1` [SB 205,607] the “concentration-dependent activity at MRGPRX2 by PI hydrolysis” value (MRGPRX2 [10]) was “confirmed”, the calcium mobilization response (MRGPRX2 [11]) was “concentration-dependent responses” and the “activity in the TANGO assay at MRGPRX2” value (MRGPRX2 [2]) was “most active compounds”.

With `COc1cccc(OC)c1-c1cc(C(=O)NC2(C(=O)O)C3CC4CC(C3)CC2C4)nn1-c1ccnc2cc(Cl)ccc12` (centres unmarked) [SR48692] the “agonist activity at NTSR2 neurotensin receptors” value [12] was “agonists”.

For `CC(C)C[C@H](NC(=O)[C@@H](O)[C@H](N)Cc1ccccc1)C(=O)O` [bestatin], the “number of targets with > 2-fold increase in luminescence” value ([8]; of 91 targets tested) was 59 and the “percent of targets with > 2-fold increase in luminescence” value ([8]; of 91 targets tested) was 65%.

`CN1CCN(C2=Nc3cc(Cl)ccc3Nc3ccccc32)CC1` [clozapine] was tested, and the “effect of pre-exposure on responses to the agonist LSD” value (HTR1A serotonin receptor) was “little or no effect” and the “effect of pre-exposure on responses to the agonist LSD” value (HTR1D serotonin receptor) was “little or no effect”.

With `CN1CCC(=C2c3ccccc3C=Cc3ccccc32)CC1` [cyproheptadine] the “activity in the TANGO assay at MRGPRX2” value (MRGPRX2 [2]) was “showed activity”.

With `COc1ccc2c(c1)[C@]13CCCC[C@@H]1[C@H](C2)N(C)CC3` [dextromethorphan] the “concentration-dependent activity at MRGPRX2 by PI hydrolysis” value (MRGPRX2 [10]) was “confirmed” and the “activity in the TANGO assay at MRGPRX2” value (MRGPRX2 [2]) was “showed activity”.

With `COC(=O)C[C@](O)(CCCC(C)(C)O)C(=O)O[C@@H]1C(OC)=C[C@]23CCCN2CCc2cc4c(cc2[C@H]13)OCO4` [homoharringtonine] the “number of targets with greater than 2-fold reduction in luminescence” value ([8]; of 91 targets tested) was 58 and the “percent of targets with greater than 2-fold reduction in luminescence” value ([8]; of 91 targets tested) was 64%.

For `CN1CCC(=C2c3ccccc3CC(=O)c3sccc32)CC1` [ketotifen], the “activity in the TANGO assay at MRGPRX2” value (MRGPRX2 [2]) was “showed activity”.

`C[C@@H]1CN([C@H]2CC[C@](C#N)(c3ccc(F)cc3)CC2)CC[C@]1(C(=O)O)c1ccccc1` [levocabastine] was tested, and the “antagonism of SR48692- or SR142948-induced arrestin recruitment responses” value ([12]; NTSR2-transfected cells, pre-incubation before agonist) was “antagonists”.

With `CN1CC[C@]23CCCC[C@H]2[C@H]1Cc1ccc(O)cc13` [levorphan] the “activity in the TANGO assay at MRGPRX2” value (MRGPRX2 [2]) was “showed activity”.

For `CN1CCC(=C2c3ccccc3CCc3sccc32)CC1` [pizotyline], the “activity in the TANGO assay at MRGPRX2” value (MRGPRX2 [2]) was “showed activity”.

For `Oc1ccc(/C=C/c2cc(O)cc(O)c2)cc1` [resveratrol], the “number of targets with greater than 2-fold reduction in luminescence” value ([8]; of 91 targets tested) was 70 and the “percent of targets with greater than 2-fold reduction in luminescence” value ([8]; of 91 targets tested) was 77%.

For BAM8-22, the calcium mobilization response (MRGPRX1 [13]) was “concentration-dependent responses”.

SR142948 was tested, and the “agonist activity at NTSR2 neurotensin receptors” value [12] was “agonists”.

For “β-arrestin2-TEV fusion (from UniProt P32121 1-409) (natural protein)”, the fold response above baseline [14] was 184 fold.

B1: CX3CL1: ligand of the CX3CR1 chemokine receptor (protein)
chain: QHHGVTKCNITCSKMTSKIPVALLIHYQQNQASCGKRAIILETRQHRLFCADPKEQWVKDAMQHLDRQAAALTRNGGTFEKQIGEVKPRTTPAAGGMDESVVLEPEATGESSSLEPTPSSQEAQRALGTSPELPTGVTGSSGTRLPPTPKAQDGGPVGTELFRVPPVSTAATWQSSAPHQPGPSLWAEAKTSEAPSTQDPSTQASTASSPAPEENAPSEGQRVWGQGQSPRPENSLEREEMGPVPAHTDAFQDWGPGSMAHVSVVPVSSEGTPSREPVASGSWTPKAEEPIHATMDPQRLGVLITPVPDAQAATRRQAVGLLAFLGLLFCLGVAMFTYQSLQGCPRKMAGEMAEGLRYIPRSCGSNSYVLVPV
With B1 the EC50 [15] was 0.34 nM.
